Experimental data collected from several papers.
Compare with care: the assays were run in different laboratories.
CHEK2: Serine/threonine-protein kinase Chk2 (CHEK2, Homo sapiens, UniProt O96017)

Structure (SMILES)	target	effect on	mode	technique	concentration	endpoint	value
CN([C@@H]1CCc2c(CC(=O)O)c3cc(S(C)(=O)=O)ccc3n2C1)S(=O)(=O)c1ccc(F)cc1	CHEK2	cell-free assay		competition with immobilised ligand	1 µM	remaining binding	100%
CC1(C)NC(=O)c2[nH]c3c(Cl)c(Cl)ccc3c2C1C#N (stereo not drawn)	CHEK2	thermal stability		DSF	10 µM	ΔTm	-0.1 °C
Nc1ncnc2occ(-c3ccc(NC(=O)Nc4cc(C(F)(F)F)ccc4F)cc3)c12	CHEK2	cell-free assay	inhibitor		20 µM	remaining signal	13%
CC(=O)N1CCC(c2ccc(C(=O)NC3=NCCN3)cc2C(F)(F)F)CC1	CHEK2	cell-free assay		competition with immobilised ligand	1 µM	remaining binding	100%
C[S+]([O-])c1ccc(-c2nc(-c3ccncc3)c(-c3ccc(F)cc3)[nH]2)cc1 (stereo not drawn)	CHEK2	cell-free assay			0.5 µM	remaining signal	99.6%
Cc1ccc(NC(=O)c2ccc(C)c(C(F)(F)F)c2)cc1C#Cc1nn(C2CCC(O)CC2)c2ncnc(N)c12 (stereo not drawn)	CHEK2	cell-free assay			10 µM	remaining signal	111%
O=C1CCc2cc(Nc3cc(OC4CCOCC4)c([N+](=O)[O-])cc3Cl)ccc2N1	CHEK2	cell-free assay		competition with immobilised ligand	1 µM	remaining binding	69%
Cc1ccc(C(=O)NCc2ccsc2)cc1C#Cc1cn(C(C)C)c2ncnc(N)c12	CHEK2	enzyme activity	inhibitor		1 µM	activity vs control	109%
N#CC1c2c([nH]c3c(Cl)c(Cl)ccc23)C(=O)NC12CCCCC2 (racemic)	CHEK2	thermal stability		DSF	10 µM	ΔTm	0.1 °C
O=C1NC(=O)c2c1c1c3ccccc3[nH]c1n1cncc21	CHEK2	cell-free assay			0.5 µM	remaining signal	21.2%
CO[C@@H](C)c1c(Nc2ccc([C@H](N(C)C(=O)C3CCS(=O)(=O)CC3)C(F)(F)F)cc2)cnc2cc(Cl)nn12	CHEK2	cell-free assay		competition with immobilised ligand	1 µM	remaining binding	90%
O=C1Nc2ccc(Cl)cc2C1=Cc1cc(Cl)c(O)c(Cl)c1	CHEK2	cell-free assay			0.5 µM	remaining signal	70.2%
CCN1CCC2(CC1)NC(=O)c1c(c3ccc(Cl)c(Cl)c3n1C)C2C#N (racemic)	CHEK2	thermal stability		DSF	10 µM	ΔTm	-0.2 °C
CN(C)C1CCN(CC#Cc2nn(C3CCCC3)c3nc(NCc4ccccc4)ncc23)C1 (stereo not drawn)	CHEK2	enzyme activity	inhibitor	FRET	0.1 µM	inhibition	6%
O=C(Nc1cccnn1)N1CC(C/C=C/c2cncc(Oc3ccc(C(F)(F)F)cn3)n2)C1	CHEK2	cell-free assay		competition with immobilised ligand	1 µM	remaining binding	100%
Cn1c2c(Cl)c(Cl)ccc2c2cc(N)[nH]c(=O)c21	CHEK2	thermal stability		DSF	10 µM	ΔTm	0.1 °C
Cc1ccc(Nc2nccc(N(C)c3ccc4c(C)n(C)nc4c3)n2)cc1S(N)(=O)=O	CHEK2	enzyme activity	inhibitor		0.3 µM	inhibition	-13%
Cn1c2c(c3ccccc31)C(C#N)C(C)(C)NC2=O (stereo not drawn)	CHEK2	thermal stability		DSF	10 µM	ΔTm	0.8 °C
C[C@H](c1ccc(F)cc1)N(Cc1cccc(C(=O)O)c1)C(=O)c1cnc2ccccc2c1	CHEK2	cell-free assay		competition with immobilised ligand	1 µM	remaining binding	91%
C#Cc1cccc(Nc2ncnc3cc(OCCOC)c(OCCOC)cc23)c1	CHEK2	cell-free assay			0.5 µM	remaining signal	100%
COc1cc(/C=C/C(=O)CC(=O)/C=C/c2ccc(O)c(OC)c2)ccc1O	CHEK2	enzyme activity	inhibitor		1 µM	activity vs control	68%
CCCCN(CCCC)C(=O)CN1C[C@H](c2cc(OC)c3c(c2)OCO3)[C@@H](C(=O)O)[C@@H]1CC(C)(C)CCC	CHEK2	cell-free assay		competition with immobilised ligand	1 µM	remaining binding	100%
CNC(=O)c1cc(Oc2ccc(NC(=O)Nc3ccc(Cl)c(C(F)(F)F)c3)cc2)ccn1	Serine/threonine-protein kinase Chk2 (CHEK2, Homo sapiens, UniProt O96017, I157T)	enzyme activity	inhibitor		0.3 µM	inhibition	-9%
Cc1ccc(NC(=O)c2ccc(CN3CCN(C)CC3)cc2)cc1Nc1nc(-c2cccnc2)cs1	CHEK2	cell-free assay			0.5 µM	remaining signal	101%
O=C(N1CCS(=O)(=O)CC1)N1C[C@H](c2ccc(OC(F)(F)F)cc2)C[C@H](c2nc(C3CC3)no2)C1	CHEK2	cell-free assay		competition with immobilised ligand	1 µM	remaining binding	100%
Cn1c2c(c3ccc(Cl)c(Cl)c31)C(C#N)C1(CCOCC1)NC2=O (stereo not drawn)	CHEK2	thermal stability		DSF	10 µM	ΔTm	-0.3 °C
Cc1cc(NC(=O)c2cccc3cc(-c4cccc5[nH]nc(N)c45)ccc23)ccc1F	Serine/threonine-protein kinase Chk2 (CHEK2, Homo sapiens, UniProt O96017, R145W)	enzyme activity	inhibitor		0.1 µM	activity vs control	99%
